Only some compounds are listed: those with a hit (about 2% of all), similar ones and a draw of the others.
M1 antag = blocks human M1 muscarinic receptor; CHO-K1 hM1, Fluo-8 calcium fluorescence, ACh EC80 antagonist; inhibition, % at 3 µM; 360,000 compounds, 1.3% hits;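 active = percent inhibition above its own plate's cutoff, namely the mean of that plate's compound wells plus 3 SD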;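 also: peak over basal fluorescence ratio during 140 s after agonist addition; 0% = ACh EC80 plus DMSO and 100% = DMSO alone without agonist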
Target sequence (P11229 whole entry, looked up): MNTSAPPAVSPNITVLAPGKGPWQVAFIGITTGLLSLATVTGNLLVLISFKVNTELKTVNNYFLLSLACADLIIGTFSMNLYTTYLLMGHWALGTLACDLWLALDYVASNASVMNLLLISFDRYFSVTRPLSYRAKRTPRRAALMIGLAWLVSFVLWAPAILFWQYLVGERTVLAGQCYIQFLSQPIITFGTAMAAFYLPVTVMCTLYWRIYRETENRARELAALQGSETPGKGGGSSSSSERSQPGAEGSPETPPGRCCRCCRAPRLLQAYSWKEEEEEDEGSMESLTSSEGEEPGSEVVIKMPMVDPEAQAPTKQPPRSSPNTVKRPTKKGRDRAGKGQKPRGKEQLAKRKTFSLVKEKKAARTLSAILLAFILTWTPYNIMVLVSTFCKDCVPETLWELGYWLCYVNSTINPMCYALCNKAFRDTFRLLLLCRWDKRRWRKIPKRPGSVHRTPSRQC
CHRM5 antagonist = CHRM5 antagonism in calcium assay | P08912 | CHO-hM5 cells, Fluo-8 calcium fluorescence, ACh EC80 | 360,000 compounds, 0.59% hits | inhibition, % at 3 µM;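 active = inhibition above a per-plate cutoff, the mean of that plate's test compounds plus 3 SD, cut at about 27% in these data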;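 also: 0% = acetylcholine EC80 with DMSO and 100% = DMSO without agonist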
CHRM1 PAM = positive allosteric modulators of human M1 muscarinic receptor | P11229 | CHO-K1 hM1, Fluo-8 calcium fluorescence, ACh EC20; 0% = ACh EC20, 100% = maximal ACh | activation, % at 3 µM | 360,000 compounds, 0.088% hits | AID 588819; in the data active = activation above about 19%, passing the limit was not always enough
M5 PAM = CHRM5 positive allosteric modulation; P08912; CHO-K1 hM5, Fluo-8 calcium, ACh EC20 PAM; 0% = ACh EC20, 100% = ACh EC100; activation, % at 3 µM; 360,000 compounds, 0.3% hits;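 active = activation above the run cutoff, the mean activation of all test compounds plus 3 SD, cut at about 18% in these data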
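system = human M5 receptor in CHO-K1 cells | compound = one concentration, 3 µM final (nominal) | schedule = Post-acetylcholine fluorescence recording 140 s | signal = Fluo-8 calcium dye fluorescence, kinetic read | benchmarks = low control EC20 acetylcholine (0%), high control EC100 acetylcholine (100%) | repeats = singlicate, one well per test compound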
CHRM1 agonist = activates human CHRM1 receptor; CHO-K1 hM1, Fluo-8 calcium fluorescence, agonist mode; 0% DMSO, 100% acetylcholine EC100; 360,000 compounds, 0.33% hits; P11229; activation, % at 3 µM;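 active = activation above the run's mean compound activation plus 3 SD, cut at about 16% in these data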;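 also: peak over basal fluorescence ratio within a 140 s kinetic read after compound addition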
CHRM5 agonist = CHRM5 agonism in calcium assay. 360,000 compounds, 0.19% hits. AID 624037. activation, % at 3 µM. P08912. CHO-K1 hM5 cells, Fluo-8 calcium fluorescence; 0% DMSO wells, 100% maximal acetylcholine response;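 active = activation above the run's mean over test compounds plus 3 SD, cut at about 23% in these data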;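 also: signal is peak over basal fluorescence ratio across the kinetic read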
The depositor's hits bear a star; / = no result given.

SMILES	M1 antag	CHRM5 antagonist	CHRM1 PAM	M5 PAM	CHRM1 agonist	CHRM5 agonist
COc1ccccc1N1CCN(C2CCCN(C(=O)c3oc(C)cc3C)C2)CC1 (centres undefined)	-0.7	57.2*	4.5	-13.6	-5.8	-7.8
C[C@H](CO)N1C[C@H](C)[C@@H](CN(C)S(=O)(=O)c2ccccc2)Oc2ccc(NC(=O)CCC(F)(F)F)cc2C1=O	76.7*	6.6	-30.9	2.3	-10.8	-4.9
CC(C)Nc1nc(-c2ccccc2CO)c2sccc2n1	-3.5	-2.8	2.9	-2.6	-7.2	-2.0
COc1ccc(C2/C(=C(/O)c3ccc(S(=O)(=O)N4CCOCC4)cc3)C(=O)C(=O)N2CCN2CCOCC2)cc1 (centres undefined)	-10.6	-2.1	10.3	0.7	-1.6	-1.2
COc1cccc(NC(=O)CN2CCN(c3ccc(F)cc3)CC2)c1	-10.6	-5.3	6.0	1.3	-4.8	-6.0
COCCNC(=O)C1(C)CCCN(C(=O)c2cccc3ccccc23)C1 (centres undefined)	2.4	29.7*	-0.7	-5.5	0.5	0.5
Cc1cc(=O)oc2c(C)c(OC(C)C(=O)Nc3ccc(N4CCC(C)CC4)cc3)ccc12 (centres undefined)	-10.1	-13.6	9.3	21.3*	-4.4	-2.4
CC1CCCCC12NC(=O)N(CC(=O)NCc1ccc3c(c1)OCO3)C2=O (centres undefined)	-1.8	9.1	-2.8	-1.5	-2.5	4.9
CC1=C(C(=O)N2CCOCC2)CC(CC(=O)NC2CCCCC2)C(=O)N1Cc1ccc(C(C)(C)C)cc1 (centres undefined)	-5.6	3.5	-0.4	0.0	-6.9	0.0
O=C(Nc1ccc(N2CCOCC2)cc1)Nc1ccc(Cl)c(Cl)c1	54.8*	39.0*	-32.7	-24.3	3.7	14.9
COc1ccccc1N1CCN(C2CCCN(C(=O)c3csc(C)n3)C2)CC1 (centres undefined)	0.7	-18.4	9.0	3.6	-3.2	-3.1
CCOC(=O)C1=NN(C(=O)c2ccc(C)cc2)C(O)(c2ccc(Cl)cc2)C1 (centres undefined)	3.2	-0.4	-5.1	-10.9	22.0*	5.6
COc1ccc(NS(=O)(=O)c2ccc3c(c2)OCCO3)cc1OC	26.0*	28.8*	-13.3	-13.4	2.4	7.8
Cc1ccc(N2CCN(C(C(=O)Nc3c(C)cccc3C)c3cccc(F)c3)CC2)cc1 (centres undefined)	/	5.5	/	2.8	/	2.8
Cc1ccc(CN2CCC(c3cc(-c4cccs4)n[nH]3)CC2)cc1	31.3*	2.6	-36.8	-19.3	-15.4	-10.7
CN(C)S(=O)(=O)N1CCN(c2ccccc2)CC1	-34.8	0.5	29.6*	3.0	8.0	1.1
COc1cccc(CNC(=O)c2ccc(S(=O)(=O)N3CCOCC3)cc2)c1	-3.2	7.1	8.6	-4.3	-4.3	0.3
CCOC(=O)[C@]12CCCC=C1N(Cc1ccco1)C(=O)[C@H](CC(=O)N1CCOCC1)C2	/	16.0	/	-4.0	/	-0.5
O=C(Nc1ccc(F)cc1)Nc1ccccc1NS(=O)(=O)c1cccs1	9.8	25.5	-12.7	-19.2	2.6	10.8
COc1cc(OC)c(NC(=O)c2cc3ccccc3cc2O)cc1Cl	3.9	12.5	2.5	6.7	0.5	3.5
CN1CCC(OC(=O)c2ccc(Br)cc2)CC1	4.4	6.8	-11.7	-11.5	-6.1	-7.6
CC(=O)N1CCC(C(=O)N2c3ccccc3N=C(c3ccc(C(F)(F)F)cc3)C2C(=O)NC(C)C)CC1 (centres undefined)	/	2.2	/	0.9	/	-1.1
CCn1ccnc1CN(C)C(=O)c1ccc(OC2CCN(CCc3ccccc3)CC2)cc1	31.5	46.5*	-12.5	-15.9	-5.9	-10.6
Cn1c2ccccc2c(=O)c2c(=O)n(C3CCCCC3)c(-c3ccco3)nc21	0.8	6.0	-0.1	-4.0	18.8*	15.0
COc1ccc(CN2C[C@@H](CO)O[C@@H](n3cnc4c(N(C)C)ncnc43)C2)cc1	-12.4	1.3	5.8	-4.9	-1.0	1.2
SMILES	M1 antag	CHRM5 antagonist	CHRM1 PAM	M5 PAM	CHRM1 agonist	CHRM5 agonist
COc1ccc(Nc2ccnc3ccccc23)cc1	-8.9	-3.6	-0.2	-5.2	25.2*	-4.0
COc1ccccc1C(CNC(=O)c1ccc(S(=O)(=O)N2CCCCC2)cc1)N(C)C (centres undefined)	4.6	5.9	-2.0	1.6	-7.0	-1.6
CC(NC1CCN(Cc2ccccc2)CC1)c1ccc(F)cc1 (centres undefined)	34.4*	-0.1	-20.4	0.8	-10.5	-0.7
FC(F)(F)c1cccc(CN2CCC(c3cc(-c4cccs4)n[nH]3)CC2)c1	11.2	-0.4	-15.2	0.3	-9.0	-4.1
Cc1noc(C)c1S(=O)(=O)NC(=O)C1(C)CCN1C(=O)c1ccc(C2CCCCC2)cc1 (centres undefined)	-17.1	-5.3	17.8	10.1	-1.0	0.1
CCN1/C(=C/c2ccc3cc(C)ccc3[n+]2CC)Sc2ccc3sccc3c21	18.1	8.1	-0.9	4.8	-2.1	-0.7
C[C@@H]1CN([C@@H](C)CO)C(=O)c2cc(C#CCN(C)C)cnc2O[C@H]1CN(C)Cc1ccc2c(c1)OCO2	61.8*	2.5	-30.4	-2.3	-11.0	-2.9
CCOC(=O)C1=C(C)Nc2ccccc2N/C1=N\S(=O)(=O)c1ccc(Cl)cc1	36.6*	13.6	-14.7	-14.7	-6.9	3.8
CCOC(=O)c1ccc(N2CCN(c3ccc(F)cc3)CC2)c(NC(=O)Nc2cccc(OC)c2)c1	34.4*	-1.6	-15.5	-2.9	-5.0	-1.0
CCNC(=O)C1(C)CCCN1C(=O)c1c(F)cccc1F (centres undefined)	-5.7	-0.7	3.7	-1.7	-0.8	0.1
CN(C)CCCNc1ncnc2c1c(-c1ccccc1)cn2-c1ccccc1	-1.4	-0.6	-0.8	0.7	-10.5	-2.9
CCOC(=O)[C@@H]1[C@H]2COc3cc(OC)ccc3[C@H]2N2C(=O)N(c3cccc(F)c3)C(=O)[C@@]12C	31.3*	10.0	-17.8	-5.6	0.2	-0.7
CC(C)(O)CN(CCCNC(=S)Nc1ccccc1)C(=S)Nc1ccccc1	-8.6	14.5	4.1	-4.4	-2.2	1.2
COc1ccc(C(C(=O)NCC2CCCO2)N(Cc2cccs2)C(=O)c2snc(C(N)=O)c2N)cc1 (centres undefined)	22.2*	12.0	-13.9	-10.9	-0.6	5.0
Cc1ccc(N(C)C(=O)N2CCN(S(=O)(=O)c3ccc(C)cc3)CC2)cc1	-14.8	-0.6	25.4*	-5.2	18.8*	7.0

High-throughput results from PubChem.
